Source: PubChem BioAssay (several laboratories)
A selection: hits, their analogues and other compounds. The true share with any hit is near 2.4%.
PGE2 EP2 inh = inhibitors of human EP2 prostaglandin E2 receptor; actives 0.52% (n = 260,000); P43116; C6 glioma cells expressing human EP2, cAMP TR-FRET; cells stimulated with saturating PGE2; inhibition, % at 25 µM;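 active = percent inhibition above 40 after rounding to a whole number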;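 also: rat C6 glioma host cells with rolipram phosphodiesterase inhibitor present; the protocol text gives 20 µM as final concentration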
Target sequence (P43116 whole entry, looked up): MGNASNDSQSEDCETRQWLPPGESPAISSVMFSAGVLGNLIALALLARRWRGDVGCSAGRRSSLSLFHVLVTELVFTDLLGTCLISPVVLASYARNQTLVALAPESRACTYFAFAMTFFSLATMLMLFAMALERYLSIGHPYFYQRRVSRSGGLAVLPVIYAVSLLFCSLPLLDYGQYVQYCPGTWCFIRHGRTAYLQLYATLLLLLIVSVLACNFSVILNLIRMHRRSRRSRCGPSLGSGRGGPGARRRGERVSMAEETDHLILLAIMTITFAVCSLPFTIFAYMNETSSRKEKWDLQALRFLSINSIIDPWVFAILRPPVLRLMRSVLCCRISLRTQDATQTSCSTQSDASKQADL
Tb hexokinase = T. brucei hexokinase 1 inhibition | recombinant TbHK1, G6PDH-coupled NADH A340 | actives 0.11% (n = 220,000) | inhibition, % at 10 µM | AID 1430;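 active = inhibition of 50% or more in the single-dose primary screen; inactive = inhibition below 50%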
EP2 modulator = EP2 receptor (human) modulation; P43116; EP2-expressing cells, cAMP HTRF FRET, PGE2 co-stimulation; induction, % at 25 µM; actives 0.83% (n = 260,000);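 active = compounds whose cAMP rise, as percent of the full-agonist control response, exceeds 60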;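 also: rat C6 glioma line stably carrying human EP2 under a CMV promoter; the protocol text gives 20 µM as final concentration; 100% = response of wells given 1 µM PGE2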
MT stabilize HCS = microtubule stabilization, imaging screen. HeLa tubulin immunostaining HCS, 24 h; share of cells brighter than vehicle mean+2SD. % tubulin-high responders, % at 10 µM. actives 0.83% (n = 200,000). AID 2205;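 active = plate Z-score above 3 for both tubulin-high and condensed-nucleus cell shares, with cell loss under 80%, at 10 µM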;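 also: anti alpha tubulin signal scored within the nucleus-defined area of each cell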
Efa HMGR inh = inhibitors of class II HMG-CoA reductase from Enterococcus faecalis; purified E. faecalis HMGR, NADPH absorbance 340 nm kinetic; inhibition, % at 10 µM; actives 0.41% (n = 190,000);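 active = inhibition above a set limit, the median over all tested compounds plus 3 SD, cut at about 9.5% in these data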;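 also: enzyme runs in reverse so mevalonate oxidation gives rising NADPH absorbance; 0% = complete reaction with DMSO and 100% = background rate lacking mevalonate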
bCat nuc transl = beta-catenin nuclear translocation modulation; HeLa beta-catenin nuclear translocation, immunofluorescence imaging; nuclear translocation activity, % at 5 µM; actives 0.3% (n = 190,000); AID 1665;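 active = nuclear translocation activity above 50% at 5 µM, with a well cell count of 50 or more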;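 also: per-cell ratio of nuclear to cytoplasmic median beta-catenin stain intensity; plate controls were DMSO negative control for no effect and GSK-3 inhibitor IX positive control for full effect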
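Test system: HeLa cells, endogenous beta-catenin; Compound: single 5 µM dose plus 0.02–20 µM confirmation series; Times: compound exposure 24 h at 37°C; Signal: fluorescence imaging of beta-catenin antibody stain plus DAPI; Read-out: % activation, nuclear-to-cytoplasmic median beta-catenin signal ratio per cell.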
The depositor's hits bear a star; ! = repeats disagree.

CCN(CC)c1nc(Oc2ccc(C(=O)OC)cc2)nc(N2CCOCC2)n1 was read as PGE2 EP2 inh 2, Tb hexokinase -1, EP2 modulator 62*, MT stabilize HCS 9, Efa HMGR inh -4 and bCat nuc transl 0.
`COc1cc(NC(=S)NC(=O)c2ccc(C(C)(C)C)cc2)ccc1NC(=O)c1cccs1` gave PGE2 EP2 inh 7, Tb hexokinase -10, EP2 modulator 43, MT stabilize HCS 5, Efa HMGR inh 0 and bCat nuc transl 0.
Cc1ccc2cc(C)c3nnc(SCC(=O)Nc4c(C)cccc4C)n3c2c1 was read as PGE2 EP2 inh 18 and EP2 modulator -17.
`CCCCC[C@H](O)/C=C/[C@@H]1[C@@H](C/C=C\CCCC(=O)O)[C@@H](O)C[C@H]1O` gave PGE2 EP2 inh 10, Tb hexokinase 7, EP2 modulator 102*, MT stabilize HCS 3, Efa HMGR inh -1 and bCat nuc transl 0.
Screening COc1cccc(C2C3=C(CC(C)(C)CC3=O)NC3=C2C(=O)CC(C)(C)C3)c1OC returned PGE2 EP2 inh 10 and EP2 modulator 3.
Nc1cccc(CCc2nc3cc4ccccc4cc3[nH]2)c1 was read as PGE2 EP2 inh 12, Tb hexokinase 10, EP2 modulator -74, MT stabilize HCS 18, Efa HMGR inh -4 and bCat nuc transl 81*.
For CCOC(=O)N1CCN(c2c(NCc3cccs3)c(=O)c2=O)CC1 the results were PGE2 EP2 inh 7, Tb hexokinase -6, EP2 modulator 6, MT stabilize HCS 20* and Efa HMGR inh -6.
Screening O=C(O)CC[P+](c1ccccc1)(c1ccccc1)c1ccccc1 returned PGE2 EP2 inh 47* and EP2 modulator 11.
For O=C(OCC#CCSc1nnc(-c2ccncc2)o1)c1cccc2ccccc12 the results were PGE2 EP2 inh 6 and EP2 modulator -38.
Screening Nc1cc(-c2ccco2)nn(CC(=O)N(C2CCCCC2)C2CCCCC2)c1=O returned PGE2 EP2 inh 3 and EP2 modulator 5.
`CC1=c2c(oc3cc(O)c(Nc4c(C)cc(O)cc4O)c(C)c23)=CC(=O)C1=Nc1c(C)cc(O)cc1O` gave PGE2 EP2 inh 53* and EP2 modulator -7.
`COc1ccc2[nH]c(=O)c(CN(Cc3cccs3)S(=O)(=O)c3ccc(C(C)=O)cc3)cc2c1` gave PGE2 EP2 inh 66* and EP2 modulator -99.
Screening O=C(NCc1cccs1)C1CC(c2ccc(Cl)c(Cl)c2)=NO1 (stereo not given) returned PGE2 EP2 inh 9, Tb hexokinase -2, EP2 modulator -96, MT stabilize HCS 3, Efa HMGR inh -1 and bCat nuc transl 62*.
For Cc1cc(C)nc(NS(=O)(=O)c2ccc(NC(=S)NC(=O)/C=C/c3cccs3)cc2)n1 the results were PGE2 EP2 inh 63* and EP2 modulator -117.
Screening CCOc1ccccc1CN(Cc1ccco1)S(=O)(=O)c1ccc(-n2cnnn2)c(OC)c1 returned PGE2 EP2 inh 10, Tb hexokinase 4, EP2 modulator 17, MT stabilize HCS 41*, Efa HMGR inh -7 and bCat nuc transl -1.
For O=c1cc(CCl)[nH]c2nc3ccccc3n12 the results were PGE2 EP2 inh 9, Tb hexokinase -27, EP2 modulator -6 and bCat nuc transl -1.
`COc1ccc(NC(=O)c2ccc3nccnc3c2)cc1` gave PGE2 EP2 inh 1, Tb hexokinase -10, EP2 modulator 19, MT stabilize HCS 3, Efa HMGR inh -4 and bCat nuc transl 1.
COc1ccc2cc(CN(Cc3nnnn3Cc3ccc(F)cc3)C3CCCCC3)c(=O)[nH]c2c1 was read as PGE2 EP2 inh 15 and EP2 modulator -40.
`CCN1CCc2c(sc(NC(=O)CN3C(=O)c4ccccc4C3=O)c2C(N)=O)C1` gave PGE2 EP2 inh 1, Tb hexokinase -3, EP2 modulator 10, MT stabilize HCS 3, Efa HMGR inh 0 and bCat nuc transl -6.
Screening CCn1c(C(CC(C)C)NC(=O)Cc2cccc(F)c2)nc2cccnc21 (stereo not given) returned PGE2 EP2 inh 8 and EP2 modulator 0.
